From ChEMBL document CHEMBL1777742, “Synthesis, cytotoxic activities and cell cycle arrest profiles of naphtho[2,1-α]pyrrolo[3,4-c]carbazole-5,7(6H,12H)-dione glycosides” (Bioorg Med Chem Lett, 2011)
The source made the active and inactive calls. The rule behind the calls is not given here.

Legend:
Format in all cases: functional, cell-based
[1] = system: BXPC-3; assay: Cytotoxicity against human BxPC3 cells
[2] = system: MCF7; assay: Cell cycle arrest in human MCF7 cells assessed as accumulation of cells at G1 phase at 10 uM after 24 hrs by FACS analysis
Procedure, shortened: (§1)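 MCF-7 breast cells were exposed to each compound at 10 μM for 24 h. Cell-cycle distribution was then analysed by FACS, reading the percentage of cells in G1 and S phases.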

[3] = system: HCT-116; assay: Cytotoxicity against human HCT116 cells
[4] = system: MDA-MB-435; assay: Cytotoxicity against human MDA-MB-435 cells
[5] = system: MCF7; assay: Cell cycle arrest in human MCF7 cells assessed as accumulation of cells at S phase at 10 uM after 24 hrs by FACS analysis; procedure, shortened: as §1
[6] = system: MDA-MB-468; assay: Cytotoxicity against human MDA-MB-468 cells
[7] = system: A549; assay: Cytotoxicity against human A549 cells
[8] = system: PC-3; assay: Cytotoxicity against human PC3 cells
[9] = system: BXPC-3; assay: Cell cycle arrest in human BxPC3 cells assessed as accumulation of cells at S phase at 10 uM after 24 hrs by FACS analysis
Procedure, shortened: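 BxPC3 cells were treated with each compound at 10 μM. The cell-cycle profile was determined by FACS as the percentage of cells in each phase, including S and G2/M.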

[10] = system: MDA-MB-231; assay: Cytotoxicity against human MDA-MB-231 cells
[11] = system: MCF7; assay: Cytotoxicity against human MCF7 cells
[12] = system: MCF7; assay: Cell cycle arrest in human MCF7 cells assessed as decrease of cells at S phase at 10 uM after 24 hrs by FACS analysis
Procedure, shortened: (§2)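 Cells were treated with a single 10 μM concentration and analysed by FACS for cell-cycle distribution. The read-out was the percentage of cells in the G1, S and G2/M phases. A 24 h exposure is stated for MCF-7; no duration is given for BxPC3.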

[13] = system: BXPC-3; assay: Cell cycle arrest in human BxPC3 cells assessed as accumulation of cells at G2/M phase at 10 uM after 24 hrs by FACS analysis; procedure, shortened: as §2

Which IC50 [1] does the source give for O=C1NC(=O)c2c1c1c3ccccc3ccc1c1c2c2ccccc2n1[C@@H]1O[C@H](CO)[C@@H](O)[C@H]1O here?
The IC50 was 5.3 µM.

And the Activity [2]?
The Activity was “inactive”.

And the IC50 [3]?
Its IC50 is 3.8 µM.

And the IC50 [4]?
The IC50 was 3.2 µM.

And the Activity [5]?
Its Activity is “Active”.

And the IC50 [6]?
Its IC50 is 4.4 µM.

What about the IC50 [7] of the same compound?
Its IC50 is 2.1 µM.

What about the IC50 [8] of the same compound?
The IC50 was 2.4 µM.

What about the Activity [9] of the same compound?
Its Activity is “Active”.

And the IC50 [10]?
The IC50 was 2.4 µM.

And the IC50 [11]?
The IC50 was 5.3 µM.

What does the source list for O=C1NC(=O)c2c1c1c3ccccc3ccc1c1c2c2ccccc2n1[C@H]1C[C@H](O)[C@@H](CO)O1?
IC50 [1]: 7.4 µM; Activity [2]: inactive; IC50 [3]: 8.7 µM; IC50 [4]: 4.1 µM; Activity [5]: Active; IC50 [6]: 9.1 µM; IC50 [7]: 3.4 µM; IC50 [8]: 2.6 µM; Activity [9]: Active; IC50 [10]: 3.3 µM; IC50 [11]: 7.3 µM

O=C1NC(=O)c2c1c1c3ccccc3ccc1c1c2c2ccccc2n1[C@H]1OC[C@@H](O)[C@@H](O)[C@H]1O was tested. Which IC50 [1] did it give?
Its IC50 is 6.6 µM.

What about the Activity [2] of the same compound?
Its Activity is “inactive”.

What about the IC50 [3] of the same compound?
Its IC50 is 6 µM.

What about the IC50 [4] of the same compound?
Its IC50 is 3.3 µM.

What about the Activity [5] of the same compound?
Its Activity is “Active”.

And the IC50 [6]?
The IC50 was 3.4 µM.

And the IC50 [7]?
The IC50 was 2 µM.

And the IC50 [8]?
The IC50 was 2.1 µM.

What about the IC50 [10] of the same compound?
The IC50 was 3.3 µM.

What about the IC50 [11] of the same compound?
Its IC50 is 4.8 µM.

Which results are given for O=C1NC(=O)c2c1c1c3ccccc3ccc1c1[nH]c3ccccc3c21?
IC50 [1]: 8.3 µM; Activity [2]: Active; IC50 [3]: 5.7 µM; IC50 [4]: 5.7 µM; Activity [12]: Active; IC50 [6]: > 10 µM; IC50 [7]: 2.6 µM; IC50 [8]: 5.9 µM; Activity [13]: Active; IC50 [10]: 8.1 µM; IC50 [11]: 8.3 µM

What does the source list for O=C1NC(=O)c2c1c1c3ccccc3ccc1c1c2c2ccccc2n1[C@@H]1O[C@H](CO)[C@@H](O)[C@H](O)[C@H]1O?
IC50 [1]: 5.4 µM; Activity [2]: inactive; IC50 [3]: 5.1 µM; IC50 [4]: 3.5 µM; Activity [5]: Active; IC50 [6]: 6.1 µM; IC50 [7]: 2.8 µM; IC50 [8]: 2.3 µM; Activity [9]: Active; IC50 [10]: 2.7 µM; IC50 [11]: 6.1 µM

For C[C@@H]1O[C@@H](n2c3ccccc3c3c4c(c5c6ccccc6ccc5c32)C(=O)NC4=O)[C@H](O)[C@H](O)[C@H]1O, which IC50 [1] is on record?
Its IC50 is 7.3 µM.

And the Activity [2]?
The Activity was “inactive”.

What about the IC50 [3] of the same compound?
The IC50 was 3.1 µM.

And the IC50 [4]?
The IC50 was 3.6 µM.

What about the Activity [5] of the same compound?
Its Activity is “Active”.

What about the IC50 [6] of the same compound?
The IC50 was 5 µM.

And the IC50 [7]?
Its IC50 is 2.8 µM.

And the IC50 [8]?
Its IC50 is 2.7 µM.

And the IC50 [10]?
The IC50 was 4.7 µM.

And the IC50 [11]?
Its IC50 is 4.5 µM.
